Measurements gathered from unrelated publications.
Lines come from different studies, so protocols differ.
Target: Serine/threonine-protein kinase 17A (STK17A, Homo sapiens, UniProt Q9UEE5)
One construct used (Q9UEE5 1-414): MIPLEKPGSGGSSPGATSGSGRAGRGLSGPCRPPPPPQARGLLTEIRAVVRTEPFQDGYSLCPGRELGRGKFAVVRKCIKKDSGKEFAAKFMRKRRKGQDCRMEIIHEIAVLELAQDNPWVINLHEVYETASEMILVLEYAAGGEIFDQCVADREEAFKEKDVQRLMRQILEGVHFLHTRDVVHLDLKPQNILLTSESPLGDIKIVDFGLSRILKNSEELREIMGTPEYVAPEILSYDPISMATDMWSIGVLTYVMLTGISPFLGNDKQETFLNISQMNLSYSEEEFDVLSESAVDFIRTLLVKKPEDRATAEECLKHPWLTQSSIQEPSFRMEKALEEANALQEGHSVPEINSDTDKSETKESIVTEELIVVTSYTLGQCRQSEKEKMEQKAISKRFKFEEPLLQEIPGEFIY

With `Cc1c(C(=O)O)cc(-c2ccc(C3CCNCC3)cc2)c2ccc(-c3ccc(C(F)(F)F)cc3)cc12` the remaining binding was 99% (cell-free assay; competition with immobilised ligand; 1 µM).
`C=CC(=O)N1CCC(C(=O)NCC(=O)N2CCN(c3nc(-c4cnc(N)nc4C(F)F)nc(N4CCOCC4)n3)CC2)CC1` gave a remaining binding of 100% (binding; competition with immobilised ligand; 1 µM).
For `CC1=C(C#N)[C@@H](c2ccc3[nH]nc(C)c3c2)C(C#N)=C(c2ccc(Cl)cc2)N1`, the remaining binding was 100% (cell-free assay; competition with immobilised ligand; 1 µM).
For `COc1ncc2cc3ccccc3nc2c1C#N`, the remaining binding was 100% (cell-free assay; competition with immobilised ligand; 5 µM).
With `C[C@@H](c1ccc(-n2cnc3c(N)ncnc32)cc1)N1CCc2nn(C)c(Cc3ccccc3)c2C1=O` the remaining binding was 91% (binding; competition with immobilised ligand; 0.1 µM).
`Cn1nc(C(=O)NCc2ccc(C(=O)O)cc2)cc1-c1ccc2[nH]ccc2c1` gave a remaining binding of 92% (cell-free assay; competition with immobilised ligand; 0.1 µM).
`F[C@@H]1CCN(c2nccc(-c3cnn4ncccc34)n2)C1` has a remaining binding of 100% (binding; 1 µM).
`O=S(=O)(NC1CCC(c2cc(F)ccc2F)(S(=O)(=O)c2ccc(Cl)cc2)CC1)C(F)(F)F` (stereo not shown) has a remaining binding of 86% (cell-free assay; competition with immobilised ligand; 1 µM).
With `CN(C)c1ncc(F)c(-c2cnn3ncccc23)n1` the remaining binding was 95% (binding; 1 µM).
With `O=C(NCC1CCOCC1)c1n[nH]cc1NC(=O)c1c(F)cccc1F` the remaining binding was 94% (binding; competition with immobilised ligand; 1 µM).
The remaining binding of `C[C@@H]1CCN(c2nccc(-c3cnn4ncccc34)n2)C1` is reported as 19% (binding; 1 µM).
`Cc1cnc(Nc2ccc(C(=O)N3CCC(N4CCCC4)CC3)cc2)nc1-c1cc2ccccc2s1` has a remaining binding of 0.1% (binding; competition with immobilised ligand; 1 µM).
With `O=C(Nc1cccnn1)N1CCC(=Cc2cccc(Oc3ccc(C(F)(F)F)cn3)c2)CC1` the remaining binding was 79% (cell-free assay; competition with immobilised ligand; 1 µM).
The remaining binding of `CN(C)c1nccc(-c2cnc3ncccn23)n1` is reported as 100% (binding; 1 µM).
`CNC(=O)Nc1ccc2c(c1)CC[C@@]21OC(=O)N(CC(=O)N(Cc2ccc(F)cc2)[C@@H](C)C(F)(F)F)C1=O` has a remaining binding of 100% (cell-free assay; competition with immobilised ligand; 1 µM).
`O=C(c1ccc(Nc2ncc(Cl)c(-c3ccc(Cl)s3)n2)cc1)N1CCC(N2CCCC2)CC1` gave a remaining binding of 0.8% (binding; competition with immobilised ligand; 1 µM).
`Cc1cnn2ncc(-c3ccnc(N(C)C)n3)c2c1` has a remaining binding of 86% (binding; 1 µM).
`c1cncc(-c2cccc(Nc3nccc(NC4CCCCC4)n3)c2)c1` gave a remaining binding of 47% (binding; competition with immobilised ligand; 10 µM).
For `CN(CCCC(F)(F)F)c1nccc(-c2cnn3ncccc23)n1`, the remaining binding was 100% (binding; 1 µM).
`CNC(=O)[C@@H]1CC[C@@H](n2c(-c3ccc4cnccc4c3)nc3ccc(C(=O)NCc4cccc(C(N)=O)c4)cc32)C1` has a remaining binding of 100% (binding; competition with immobilised ligand; 1 µM).
With `N[C@H]1CCN(c2nccc(-c3cnn4ncccc34)n2)C1` the remaining binding was 100% (binding; 1 µM).
For `O=C(c1ccc(Nc2nccc(-c3cc4ccccc4s3)n2)cc1)N1CCC(N2CCCC2)CC1`, the remaining binding was 0.3% (binding; competition with immobilised ligand; 1 µM).
